{"source": "ChEMBL document CHEMBL3813688", "about": "“Synthesis, antitumor activity and mechanism of action of novel 1,3-thiazole derivatives containing hydrazide-hydrazone and carboxamide moiety” (Bioorg Med Chem Lett, 2016)", "key": {"HepG2 [1]": {"system": "HepG2", "assay": "Induction of apoptosis in human HepG2 cells assessed as late apoptotic cells at 0.55 ug/ml after 24 to 48 hrs by Annexin V-FITC/propidium iodide staining based flow cytometry (reference value: 0.1 %)", "type": "functional"}, "HepG2 [2]": {"system": "HepG2", "assay": "Induction of apoptosis in human HepG2 cells assessed as necrotic cells at 0.55 ug/ml after 24 to 48 hrs by Annexin V-FITC/propidium iodide staining based flow cytometry (reference value: 1.8 %)", "type": "functional"}, "HepG2 [3]": {"system": "HepG2", "assay": "Induction of apoptosis in human HepG2 cells assessed as viable cells at 1.1 ug/ml after 24 to 48 hrs by Annexin V-FITC/propidium iodide staining based flow cytometry (reference value: 95.6 %)", "type": "functional", "conditions": "read-out: Activity"}, "HepG2 [4]": {"system": "HepG2", "assay": "Induction of apoptosis in human HepG2 cells assessed as early apoptotic cells at 1.1 ug/ml after 24 to 48 hrs by Annexin V-FITC/propidium iodide staining based flow cytometry (reference value: 2.5 %)", "type": "functional"}, "HepG2 [5]": {"system": "HepG2", "assay": "Induction of apoptosis in human HepG2 cells assessed as late apoptotic cells at 1.1 ug/ml after 24 to 48 hrs by Annexin V-FITC/propidium iodide staining based flow cytometry (reference value: 0.1 %)", "type": "functional"}, "HepG2 [6]": {"system": "HepG2", "assay": "Induction of apoptosis in human HepG2 cells assessed as necrotic cells at 1.1 ug/ml after 24 to 48 hrs by Annexin V-FITC/propidium iodide staining based flow cytometry (reference value: 1.8 %)", "type": "functional"}, "HepG2 [7]": {"system": "HepG2", "assay": "Cell cycle arrest in human HepG2 cells assessed as accumulation at sub-G1 phase at 0.55 ug/ml after 48 hrs by propidium iodide staining based flow cytometry relative to control", "type": "functional"}, "HepG2 [8]": {"system": "HepG2", "assay": "Cell cycle arrest in human HepG2 cells assessed as accumulation at G1 phase at 0.55 ug/ml after 48 hrs by propidium iodide staining based flow cytometry (reference value: 57.68 %)", "type": "functional"}, "HepG2 [9]": {"system": "HepG2", "assay": "Cell cycle arrest in human HepG2 cells assessed as accumulation at S phase at 0.55 ug/ml after 48 hrs by propidium iodide staining based flow cytometry (reference value: 35.42 %)", "type": "functional"}, "HepG2 [10]": {"system": "HepG2", "assay": "Cell cycle arrest in human HepG2 cells assessed as accumulation at G2 phase at 0.55 ug/ml after 48 hrs by propidium iodide staining based flow cytometry (reference value: 6.89 %)", "type": "functional"}, "HepG2 [11]": {"system": "HepG2", "assay": "Cell cycle arrest in human HepG2 cells assessed as accumulation at sub-G1 phase at 1.1 ug/ml after 48 hrs by propidium iodide staining based flow cytometry relative to control", "type": "functional"}, "HepG2 [12]": {"system": "HepG2", "assay": "Cell cycle arrest in human HepG2 cells assessed as accumulation at G1 phase at 1.1 ug/ml after 48 hrs by propidium iodide staining based flow cytometry (reference value: 57.68 %)", "type": "functional"}, "HepG2 [13]": {"system": "HepG2", "assay": "Cell cycle arrest in human HepG2 cells assessed as accumulation at S phase at 1.1 ug/ml after 48 hrs by propidium iodide staining based flow cytometry (reference value: 35.42 %)", "type": "functional"}, "HepG2 [14]": {"system": "HepG2", "assay": "Cell cycle arrest in human HepG2 cells assessed as accumulation at G2 phase at 1.1 ug/ml after 48 hrs by propidium iodide staining based flow cytometry (reference value: 6.89 %)", "type": "functional"}, "HepG2 [15]": {"system": "HepG2", "assay": "Cell cycle arrest in human HepG2 cells assessed as accumulation at S phase after 48 hrs by propidium iodide staining based flow cytometry", "type": "functional"}, "MCF7": {"system": "MCF7", "assay": "Cytotoxicity against human MCF7 cells assessed as cell growth inhibition after 72 hrs by MTT assay", "type": "functional, cell-based", "conditions": "MCF7, 72 h", "in_short": "(§1)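 MTT growth assay in human cancer lines (MCF-7, HepG2, BGC-823, HeLa, A549), 72 h after treatment; 5-fluorouracil as reference. IC50 (μg/mL) taken as concentration giving 50% growth inhibition versus untreated control.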"}, "HeLa": {"system": "HeLa", "assay": "Cytotoxicity against human HeLa cells assessed as cell growth inhibition after 72 hrs by MTT assay", "type": "functional, cell-based", "in_short": "as §1"}, "HepG2 [16]": {"system": "HepG2", "assay": "Cytotoxicity against human HepG2 cells assessed as cell growth inhibition after 72 hrs by MTT assay", "type": "functional, cell-based", "conditions": "HepG2, 72 h", "in_short": "as §1"}, "[17]": {"assay": "Cytotoxicity against human BCG823 cells assessed as cell growth inhibition after 72 hrs by MTT assay", "type": "functional, cell-based", "conditions": "BCG823, 72 h", "in_short": "as §1"}, "A549": {"system": "A549", "assay": "Cytotoxicity against human A549 cells assessed as cell growth inhibition after 72 hrs by MTT assay", "type": "functional, cell-based", "conditions": "A549, 72 h", "in_short": "as §1"}, "[18]": {"assay": "Cytotoxicity against human HL7702 cells assessed as cell growth inhibition after 72 hrs by MTT assay", "type": "cell-based", "conditions": "L02, 72 h"}, "HepG2 [19]": {"system": "HepG2", "assay": "Cytotoxicity against human HepG2 cells assessed as cell growth inhibition at 20 ug/ml after 72 hrs by MTT assay", "type": "functional", "conditions": "HepG2, 72 h, read-out: GI"}, "HepG2 [20]": {"system": "HepG2", "assay": "Induction of apoptosis in human HepG2 cells assessed as viable cells at 0.55 ug/ml after 24 to 48 hrs by Annexin V-FITC/propidium iodide staining based flow cytometry (reference value: 95.6 %)", "type": "functional", "conditions": "read-out: Activity"}, "HepG2 [21]": {"system": "HepG2", "assay": "Induction of apoptosis in human HepG2 cells assessed as early apoptotic cells at 0.55 ug/ml after 24 to 48 hrs by Annexin V-FITC/propidium iodide staining based flow cytometry (reference value: 2.5 %)", "type": "functional"}}}
{"smiles": "Cc1nc(N(C)C(=O)NC(=O)c2c(F)cccc2F)sc1C(=O)N/N=C/c1ccccc1C(F)(F)F", "values": [{"measurement": "Activity", "setting": "HepG2 [1]", "value": 0.4, "unit": "%"}, {"measurement": "Activity", "setting": "HepG2 [2]", "value": 1.4, "unit": "%"}, {"measurement": "viability at 1.1 µg/mL", "setting": "HepG2 [3]", "value": 80.9, "unit": "%"}, {"measurement": "Activity", "setting": "HepG2 [4]", "value": 16.5, "unit": "%"}, {"measurement": "Activity", "setting": "HepG2 [5]", "value": 0.3, "unit": "%"}, {"measurement": "Activity", "setting": "HepG2 [6]", "value": 2.3, "unit": "%"}, {"measurement": "Activity", "setting": "HepG2 [7]", "value": 34.5, "unit": "%"}, {"measurement": "Activity", "setting": "HepG2 [8]", "value": 41.02, "unit": "%"}, {"measurement": "Activity", "setting": "HepG2 [9]", "value": 56.87, "unit": "%"}, {"measurement": "Activity", "setting": "HepG2 [10]", "value": 2.11, "unit": "%"}, {"measurement": "Activity", "setting": "HepG2 [11]", "value": 66.72, "unit": "%"}, {"measurement": "Activity", "setting": "HepG2 [12]", "value": 11.83, "unit": "%"}, {"measurement": "Activity", "setting": "HepG2 [13]", "value": 88.17, "unit": "%"}, {"measurement": "Activity", "setting": "HepG2 [14]", "value": 0, "unit": "%"}, {"measurement": "Activity", "setting": "HepG2 [15]", "value": "Dose-dependent effect"}, {"measurement": "IC50", "setting": "MCF7", "value": 7.34, "unit": "mg/L"}, {"measurement": "IC50", "setting": "HeLa", "value": 6.51, "unit": "mg/L"}, {"measurement": "IC50", "setting": "HepG2 [16]", "value": 1.11, "unit": "mg/L"}, {"measurement": "IC50", "setting": "[17]", "value": 7.88, "unit": "mg/L"}, {"measurement": "IC50", "setting": "A549", "value": 5.43, "unit": "mg/L"}, {"measurement": "IC50", "setting": "[18]", "value": 9.43, "unit": "mg/L"}, {"measurement": "inhibition of growth at 20 µg/mL", "setting": "HepG2 [19]", "value": 90, "unit": "%"}, {"measurement": "viability at 0.55 µg/mL", "setting": "HepG2 [20]", "value": 91.2, "unit": "%"}, {"measurement": "Activity", "setting": "HepG2 [21]", "value": 7, "unit": "%"}]}
